Experimental data as given in ChEMBL document CHEMBL1130011, “Chemical and biological studies on a series of novel (trans-(1R,2R)-, trans-(1S,2S)-, and cis-1,2-diaminocyclohexane)platinum(IV) carboxylate complexes” (J Med Chem, 1997).

Columns and labels:
Assay type in all cases: functional, organism-based
[1] = test system: Mus musculus; assay: Antitumor activity against L1210/cisplatin leukemia cells in mice at the optimal dose of 75 mg/kg/injection (median survival time of [treated mice/control mice])
Outline: (§1)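 Male B6D2F1 (C57BL/6 × DBA/2) mice were inoculated ip with 1 × 10^5 leukemia cells on day 0. Drug was given ip on days 1, 5 and 9, prepared in water or 0.9% NaCl and administered immediately, over a dose range of 0.5–200 mg/kg/injection. Animals were monitored daily. %T/C = median survival of treated × 100/median survival of controls. Cures were mice alive at day 60.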

[2] = test system: Mus musculus; assay: Antitumor activity against L1210/0 leukemia cells in mice at the optimal dose of 75 mg/kg/injection (median survival time of [treated mice/control mice]); outline: as §1
[3] = test system: Mus musculus; assay: Antitumor activity against L1210/0 leukemia cells in mice at the optimal dose of 200 mg/kg/injection (median survival time of [treated mice/control mice]); outline: as §1
[4] = test system: Mus musculus; assay: Antitumor activity against L1210/cisplatin leukemia cells in mice at the optimal dose of 5 mg/kg/injection (median survival time of [treated mice/control mice]); outline: as §1
[5] = test system: Mus musculus; assay: Antitumor activity against L1210/0 leukemia cells in mice at the optimal dose of 5 mg/kg/injection (median survival time of [treated mice/control mice]); outline: as §1
[6] = test system: Mus musculus; assay: Antitumor activity against M5076 reticulosarcoma grown subcutaneously in mice at the optimal dose of 5 mg/kg/injection
Outline: (§2)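 Male B6D2F1 (C57BL/6 × DBA/2) mice received 1 × 10^7 M5076 cells sc on day 0. Drug was given ip on days 5, 9, 13 and 17, prepared in water or 0.9% NaCl and given immediately, over a dose range of 0.5–200 mg/kg/injection. Animals were monitored daily. Results are expressed as %T/C (median survival ratio × 100) or as tumor growth delay.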

[7] = test system: Mus musculus; assay: Antitumor activity against L1210/0 leukemia cells in mice at the optimal dose of 100 mg/kg/injection (median survival time of [treated mice/control mice]); outline: as §1
[8] = test system: Mus musculus; assay: Antitumor activity against L1210/0 leukemia cells in mice at the optimal dose of 50 mg/kg/injection (median survival time of [treated mice/control mice]); outline: as §1
[9] = test system: Mus musculus; assay: Antitumor activity against L1210/cisplatin leukemia cells in mice at the optimal dose of 200 mg/kg/injection (median survival time of [treated mice/control mice]); outline: as §1
[10] = test system: Mus musculus; assay: Antitumor activity against M5076 reticulosarcoma grown subcutaneously in mice at the optimal dose of 200 mg/kg/injection; outline: as §2
[11] = test system: Mus musculus; assay: Antitumor activity against L1210/cisplatin leukemia cells in mice at the optimal dose of 50 mg/kg/injection (median survival time of [treated mice/control mice]); outline: as §1
[12] = test system: Mus musculus; assay: Antitumor activity against L1210/cisplatin leukemia cells in mice at the optimal dose of 100 mg/kg/injection (median survival time of [treated mice/control mice]); outline: as §1
[13] = test system: Mus musculus; assay: Antitumor activity against M5076 reticulosarcoma grown subcutaneously in mice at the optimal dose of 100 mg/kg/injection; outline: as §2
[14] = test system: Mus musculus; assay: Antitumor activity against L1210/cisplatin leukemia cells in mice at the optimal dose of 25 mg/kg/injection (median survival time of [treated mice/control mice]); outline: as §1
[15] = test system: Mus musculus; assay: Antitumor activity against L1210/0 leukemia cells in mice at the optimal dose of 25 mg/kg/injection (median survival time of [treated mice/control mice]); outline: as §1

Substance: CARBOPLATIN
- T/C [1]: 111%
- T/C [2]: 147%

Substance: Platinum IV (cis-1,2-diaminecyclohexyl)-trans-(acetate)2 (1,1-cyclobutanedicarboxylate)
- T/C [3]: 112%

Substance: CISPLATIN
- T/C [4]: 100%
- T/C [5]: 300%
- Tumor growth delay [6]: 16.3 days

Substance: Platinum IV (cis-1,2-diaminecyclohexyl)-trans-(acetate)2 (oxalate)
- T/C [7]: 159%

Substance: Platinum IV (trans-(1S,2S)-diaminecyclohexyl)-trans-(acetate)2 (cyclobutanecarboxylate)2
- T/C [8]: 182%

Substance: Platinum IV (trans-(1S,2S)-diaminecyclohexyl) (acetate)4
- T/C [3]: 194%

Substance: Platinum IV (trans-(1R,2R)-diaminecyclohexyl)-trans-(acetate)2 (methylmalonate)
- T/C [9]: 93%
- Tumor growth delay [10]: 21.3 days
- T/C [3]: 147%

Substance: Platinum IV (trans-(1R,2R)-diaminecyclohexyl)-trans-(trifluoroacetate)2 (oxalate)
- T/C [8]: > 700%
- T/C [11]: 176%

Substance: Platinum IV (trans-(1S,2S)-diaminecyclohexyl)-trans-(acetate)2 (oxalate)
- T/C [8]: 135%

Substance: Platinum IV (trans-(1R,2R)-diaminecyclohexyl) (acetate)4
- T/C [3]: 206%

Substance: Platinum IV (trans-(1R,2R)-diaminecyclohexyl)-trans-(trifluoroacetate)2 (1,1-cyclobutanedicarboxylate)
- T/C [12]: 205%
- T/C [3]: 253%

Substance: Platinum IV (trans-(1R,2R)-diaminecyclohexyl)-trans-(acetate)2 (1,1-cyclobutanedicarboxylate)
- T/C [9]: 100%
- Tumor growth delay [10]: 15.8 days
- T/C [3]: 112%

Substance: Platinum IV (cis-1,2-diaminecyclohexyl)-trans-(acetate)2 (malonate)
- T/C [3]: 206%

Substance: [Pt(O2CCH3)4(dach)]dach
- T/C [3]: 182%

Substance: Platinum IV (trans-(1R,2R)-diaminecyclohexyl)-trans-(acetate)2 (cyclobutanecarboxylate)2
- T/C [11]: 157%
- T/C [7]: 206%

Substance: Platinum IV (trans-(1R,2R)-diaminecyclohexyl)-trans-(acetate)2
- T/C [11]: 144%
- T/C [7]: 265%
- Tumor growth delay [13]: 19.5 days

Substance: Platinum IV (trans-(1R,2R)-diaminecyclohexyl)-trans-(trifluoroacetate)2 (acetate)4
- T/C [14]: 148%
- T/C [15]: 218%

Substance: Platinum IV (trans-(1R,2R)-diaminecyclohexyl)-trans-(acetate)2 (oxalate)
- T/C [8]: 171%
